Results: ChEMBL document CHEMBL3580602, “Iminolactones from Schizophyllum commune” (J Nat Prod, 2015)
Activity calls are given as the source filed them. No cut-off for these calls is given here.

Legend:
EL4 [1] = test: Cytotoxicity against mouse EL4 cells assessed as growth inhibition after 48 hrs by sulforhodamine B assay; type: functional, cell-based; details: EL4, 48 h
Outline: (§1)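 Cancer lines sourced from the National Cancer Institute and run in a high-flux anticancer screen. Cells were exposed to the test compound over a range of concentrations at 37 °C for 48 h. IC50 is reported as the mean of four experiments, with thapsigargin, methotrexate and paclitaxel as positive controls.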

PC-3 [2] = test: Cytotoxicity against human PC3 cells up to 200 uM after 48 hrs by sulforhodamine B assay; type: functional, cell-based; outline: as §1
MCF7 [3] = test: Cytotoxicity against human MCF7 cells up to 200 uM after 48 hrs by sulforhodamine B assay; type: functional, cell-based; outline: as §1
EL4 [4] = test: Cytotoxicity against mouse EL4 cells up to 200 uM after 48 hrs by sulforhodamine B assay; type: functional, cell-based; outline: as §1
[5] = Cytotoxicity against human MCF10A cells up to 200 uM; type: cell-based; details: mcf-10a
[6] = Cytotoxicity against mouse McCoy cells up to 200 uM; type: cell-based
[7] = Cytotoxicity against mouse McCoy cells assessed as growth inhibition at 1230 uM relative to control; type: cell-based; details: read-out: GI
[8] = Cytotoxicity against human MCF10A cells assessed as growth inhibition at 1230 uM relative to control; type: cell-based, MCF-10A; details: read-out: GI
PC-3 [9] = test: Cytotoxicity against human PC3 cells assessed as growth inhibition after 48 hrs by sulforhodamine B assay; type: functional, cell-based; details: PC-3, 48 h; outline: as §1
[10] = Cytotoxicity against human MCF10A cells assessed as growth inhibition; type: cell-based; details: MCF-10A
MCF7 [11] = test: Cytotoxicity against human MCF7 cells assessed as growth inhibition after 48 hrs by sulforhodamine B assay; type: functional, cell-based; details: MCF7, 48 h; outline: as §1
[12] = Cytotoxicity against mouse McCoy cells assessed as growth inhibition; type: cell-based

Row | Compound | IC50 (EL4 [1]) [µM] | Activity (PC-3 [2]) | Activity (MCF7 [3]) | Activity (EL4 [4]) | Activity [5] | Activity [6] | inhibition at 1230 µM [7] [%] | inhibition at 1230 µM [8] [%] | IC50 (PC-3 [9]) [µM] | IC50 [10] [µM] | IC50 (MCF7 [11]) [µM] | IC50 [12] [µM]
1 | CC(=O)O[C@H]1C(=O)[C@@]2(C)[C@H]([C@H](OC(=O)c3ccccc3)[C@]3(O)C[C@H](OC(=O)[C@H](O)[C@@H](NC(=O)c4ccccc4)c4ccccc4)C(C)=C1C3(C)C)[C@]1(OC(C)=O)CO[C@@H]1C[C@@H]2O [PACLITAXEL] | 1.7 |  |  |  |  |  |  |  |  |  |  | 
2 | CC1(C)C[C@@H]2OC(=O)[C@@H](Cc3ccccc3)N=C2[C@@]23C(=O)OC4OCC(=CC[C@@H]12)[C@H]43 (stereo partly specified) |  | inactive | inactive | inactive | Non-toxic | Non-toxic |  |  |  |  |  | 
3 | CC1(C)C[C@@H]2OC(=O)[C@H](Cc3c[nH]c4ccccc34)N=C2[C@@]23C(=O)OC4OCC(=CC[C@@H]12)[C@H]43 (stereo partly specified) | 4 |  |  |  |  |  | 41 | 20 | 13.4 | > 1230 | 6.7 | > 1230
4 | C/C=C(/C)C(=O)O[C@H]1C(C)=C2[C@H]([C@@H]1OC(=O)CCCCCCC)[C@@](C)(OC(C)=O)C[C@H](OC(=O)CCC)[C@@]1(O)[C@H]2OC(=O)[C@@]1(C)O [THAPSIGARGIN] | 1.4 |  |  |  |  |  |  |  | 2.4 | 2.4 | 2.7 | 2
5 | CN(Cc1cnc2nc(N)nc(N)c2n1)c1ccc(C(=O)N[C@@H](CCC(=O)O)C(=O)O)cc1 [METHOTREXATE] | 5.1 |  |  |  |  |  |  |  |  |  |  | 
6 | CC1(C)C[C@@H]2OC(=O)[C@H](Cc3ccccc3)N=C2[C@@]23C(=O)OC4OCC(=CC[C@@H]12)[C@H]43 (stereo partly specified) | 3.7 |  |  |  |  |  | 30 | 22 | 14.7 | > 1230 | 4.9 | > 1230
